Test results from ChEMBL document CHEMBL4396879, “Conjugation of Short Peptides to Dibenzodiazepinone-Type Muscarinic Acetylcholine Receptor Ligands Determines M2R Selectivity” (J Med Chem, 2019).
pKi: −log10 of the molar value.

Key:
Format in all cases: cell-based
[1] = target: T1, Muscarinic acetylcholine receptor M2 (Homo sapiens, UniProt P08172); test: Binding affinity to muscarinic M2 receptor (unknown origin) expressed in CHO cells
T1 sequence (P08172 whole entry): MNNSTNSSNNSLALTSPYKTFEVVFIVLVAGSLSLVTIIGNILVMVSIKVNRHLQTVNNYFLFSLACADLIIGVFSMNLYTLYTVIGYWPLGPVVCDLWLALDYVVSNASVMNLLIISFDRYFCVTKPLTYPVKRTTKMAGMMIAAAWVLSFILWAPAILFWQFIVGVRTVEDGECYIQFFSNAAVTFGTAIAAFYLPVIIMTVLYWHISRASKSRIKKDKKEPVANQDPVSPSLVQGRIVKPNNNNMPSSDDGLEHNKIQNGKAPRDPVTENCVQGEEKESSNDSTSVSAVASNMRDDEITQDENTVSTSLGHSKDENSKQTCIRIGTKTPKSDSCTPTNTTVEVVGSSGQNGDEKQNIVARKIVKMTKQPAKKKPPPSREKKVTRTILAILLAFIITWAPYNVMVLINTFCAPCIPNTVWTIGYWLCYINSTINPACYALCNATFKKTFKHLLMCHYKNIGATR
How it was run: (§1)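 [3H]NMS competition binding on intact CHO-hMxR cells in L15 medium with 1% BSA, 3 h at 22 ± 1 °C with gentle shaking. [3H]NMS was 0.2 nM (M1, M2, M3), 0.1 nM (M4) or 0.3 nM (M5). […] Cells were lysed in urea/acetic acid/Triton and counted by liquid scintillation. Ki from Cheng-Prusoff. Triplicates, ≥3 experiments.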

[2] = target: T2, Muscarinic acetylcholine receptor M1 (Homo sapiens, UniProt P11229); test: Binding affinity to muscarinic M1 receptor (unknown origin) expressed in CHO cells; how it was run: as §1
T2 sequence (P11229 whole entry): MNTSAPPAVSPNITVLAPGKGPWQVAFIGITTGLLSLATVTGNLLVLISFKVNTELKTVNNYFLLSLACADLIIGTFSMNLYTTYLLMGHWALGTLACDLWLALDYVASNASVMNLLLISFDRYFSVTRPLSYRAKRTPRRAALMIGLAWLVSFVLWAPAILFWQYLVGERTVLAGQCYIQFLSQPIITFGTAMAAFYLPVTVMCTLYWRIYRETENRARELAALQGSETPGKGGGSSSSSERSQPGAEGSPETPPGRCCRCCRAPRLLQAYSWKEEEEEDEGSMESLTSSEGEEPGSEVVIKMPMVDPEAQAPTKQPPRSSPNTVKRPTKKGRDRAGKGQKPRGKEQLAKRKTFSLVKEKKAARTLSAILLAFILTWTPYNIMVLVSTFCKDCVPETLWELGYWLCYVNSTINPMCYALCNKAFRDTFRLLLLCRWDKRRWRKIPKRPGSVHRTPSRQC

[3] = target: T3, Muscarinic acetylcholine receptor M3 (Homo sapiens, UniProt P20309); test: Binding affinity to muscarinic M3 receptor (unknown origin) expressed in CHO cells; how it was run: as §1
T3 sequence (P20309 whole entry): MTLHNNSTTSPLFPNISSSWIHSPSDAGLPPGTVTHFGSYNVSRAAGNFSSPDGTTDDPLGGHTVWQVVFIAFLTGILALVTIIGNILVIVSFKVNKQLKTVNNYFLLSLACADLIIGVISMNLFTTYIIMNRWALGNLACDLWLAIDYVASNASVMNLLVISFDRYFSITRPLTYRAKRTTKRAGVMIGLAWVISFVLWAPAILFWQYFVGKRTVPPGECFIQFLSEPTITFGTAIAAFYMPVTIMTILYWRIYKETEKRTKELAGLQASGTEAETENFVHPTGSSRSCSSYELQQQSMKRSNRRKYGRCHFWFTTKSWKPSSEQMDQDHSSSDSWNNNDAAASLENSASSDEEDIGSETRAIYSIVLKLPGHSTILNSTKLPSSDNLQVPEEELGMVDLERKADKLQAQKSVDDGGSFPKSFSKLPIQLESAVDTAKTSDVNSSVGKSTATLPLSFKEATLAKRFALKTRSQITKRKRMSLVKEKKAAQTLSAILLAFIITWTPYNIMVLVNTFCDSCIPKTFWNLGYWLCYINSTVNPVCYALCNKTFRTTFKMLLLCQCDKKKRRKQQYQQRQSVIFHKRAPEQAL

[4] = target: T4, Muscarinic acetylcholine receptor M4 (Homo sapiens, UniProt P08173); test: Binding affinity to muscarinic M4 receptor (unknown origin) expressed in CHO cells; how it was run: as §1
T4 sequence (P08173 whole entry): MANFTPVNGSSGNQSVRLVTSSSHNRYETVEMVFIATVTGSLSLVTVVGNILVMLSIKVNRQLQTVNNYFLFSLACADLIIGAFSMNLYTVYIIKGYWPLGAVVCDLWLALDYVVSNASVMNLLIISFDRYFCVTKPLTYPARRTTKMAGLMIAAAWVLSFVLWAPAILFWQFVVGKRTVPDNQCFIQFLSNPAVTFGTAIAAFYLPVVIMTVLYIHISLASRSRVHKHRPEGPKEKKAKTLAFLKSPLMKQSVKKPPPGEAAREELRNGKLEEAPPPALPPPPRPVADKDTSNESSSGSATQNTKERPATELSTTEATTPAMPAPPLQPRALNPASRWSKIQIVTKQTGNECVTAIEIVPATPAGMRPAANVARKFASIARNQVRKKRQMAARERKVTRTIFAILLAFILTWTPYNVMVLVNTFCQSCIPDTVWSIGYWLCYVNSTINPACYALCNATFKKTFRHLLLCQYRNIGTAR

[5] = target: T5, Muscarinic acetylcholine receptor M5 (Homo sapiens, UniProt P08912); test: Binding affinity to muscarinic M5 receptor (unknown origin) expressed in CHO cells; how it was run: as §1
T5 sequence (P08912 whole entry): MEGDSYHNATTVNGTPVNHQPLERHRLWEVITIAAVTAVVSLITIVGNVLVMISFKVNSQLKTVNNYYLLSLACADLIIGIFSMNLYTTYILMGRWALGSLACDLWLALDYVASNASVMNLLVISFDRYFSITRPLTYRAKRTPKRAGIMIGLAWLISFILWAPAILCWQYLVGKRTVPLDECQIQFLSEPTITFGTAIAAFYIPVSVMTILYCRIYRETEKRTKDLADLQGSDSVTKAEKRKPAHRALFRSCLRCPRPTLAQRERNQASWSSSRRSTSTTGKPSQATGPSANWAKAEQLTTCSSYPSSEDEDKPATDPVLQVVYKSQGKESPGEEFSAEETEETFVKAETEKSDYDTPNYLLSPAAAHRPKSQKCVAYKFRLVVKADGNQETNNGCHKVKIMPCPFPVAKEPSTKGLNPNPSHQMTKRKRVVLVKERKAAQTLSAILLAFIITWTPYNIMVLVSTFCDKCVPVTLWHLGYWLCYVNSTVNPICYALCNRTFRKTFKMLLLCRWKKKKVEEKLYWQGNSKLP

[6] = target: Muscarinic acetylcholine receptors; M1 & M2 (Homo sapiens) (UniProt P11229+P08172); test: Selectivity ratio of Ki for muscarinic M1 receptor (unknown origin) expressed in CHO cells to Ki for muscarinic M2 receptor (unknown origin) expressed in CHO cells
How it was run: (§2)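 Ratio of mean Ki values. Each Ki came from an individual [3H]NMS competition experiment at the given CHO-hMxR subtype, converting IC50 to Ki by Cheng-Prusoff before averaging.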

[7] = target: T6, Muscarinic acetylcholine receptors; M2 & M3 (Homo sapiens) (UniProt P20309+P08172); test: Selectivity ratio of Ki for muscarinic M3 receptor (unknown origin) expressed in CHO cells to Ki for muscarinic M2 receptor (unknown origin) expressed in CHO cells; how it was run: as §2
T6 sequence (P20309 whole entry, looked up, one chain of several): as the sequence (P20309 whole entry) above

[8] = target: Muscarinic acetylcholine receptor M2 and M4 (Homo sapiens) (UniProt P08173+P08172); test: Selectivity ratio of ki for muscarinic M4 receptor (unknown origin) expressed in CHO cells to muscarinic M2 receptor (unknown origin) expressed in CHO cells; how it was run: as §2
[9] = target: T7, Muscarinic acetylcholine receptor M2 and M5 (Homo sapiens) (UniProt P08172+P08912); test: Selectivity ratio of ki for muscarinic M5 receptor (unknown origin) expressed in CHO cells to muscarinic M2 receptor (unknown origin) expressed in CHO cells; how it was run: as §2
[10] = target: T6, Muscarinic acetylcholine receptors; M2 & M3 (Homo sapiens); test: Selectivity ratio of Ki for human muscarinic M3 receptor expressed in stable CHO-K1 cells to Ki for human muscarinic M2 receptor expressed in stable CHO-K1 cells
[11] = target: T7, Muscarinic acetylcholine receptor M2 and M5 (Homo sapiens); test: Selectivity ratio of Ki for human muscarinic M5 receptor expressed in stable CHO-K1 cells to Ki for human muscarinic M2 receptor expressed in stable CHO-K1 cells
[12] = target: T2, Muscarinic acetylcholine receptor M1; test: Displacement of [3H]-NMS from human muscarinic M1 receptor expressed in CHO-K1 cells by scintillation counting method; how it was run: as §1
[13] = target: T1, Muscarinic acetylcholine receptor M2; test: Displacement of [3H]-NMS from human muscarinic M2 receptor expressed in CHO-K1 cells by scintillation counting method; how it was run: as §1
[14] = target: T3, Muscarinic acetylcholine receptor M3; test: Displacement of [3H]-NMS from human muscarinic M3 receptor expressed in CHO-K1 cells by scintillation counting method; how it was run: as §1
[15] = target: T4, Muscarinic acetylcholine receptor M4; test: Displacement of [3H]-NMS from human muscarinic M4 receptor expressed in CHO-K1 cells by scintillation counting method; how it was run: as §1
[16] = target: T5, Muscarinic acetylcholine receptor M5; test: Displacement of [3H]-NMS from human muscarinic M5 receptor expressed in CHO-K1 cells by scintillation counting method; how it was run: as §1
[17] = target: T1, Muscarinic acetylcholine receptor M2; test: Displacement of [3H]-QNB from human muscarinic M2 receptor expressed in stable CHO-K1 cells incubated for 120 mins by radioligand competition binding assay

Row | Structure (SMILES) | pKi [1] | pKi [2] | pKi [3] | pKi [4] | pKi [5] | Ratio Ki [6] | Ratio Ki [7] | Ratio Ki [8] | Ratio Ki [9] | Ratio Ki [10] | Ratio Ki [11] | pKi [12] | pKi [13] | pKi [14] | pKi [15] | pKi [16] | pKi [17]
1 | CCCC(C)(C)C(=O)N(CC)CCCC1CCN(CC(=O)N2c3ccccc3NC(=O)c3ccccc32)CC1 | 8.10 | 6.50 | 6.40 | 7.30 | 6.50 | 40 | 50 | 6.3 | 40 |  |  |  |  |  |  |  | 
2 | CCCC(C)(C)C(=O)N(CC)CCCC1CCN(CC(=O)N2c3ccc(Cl)cc3C(=O)Nc3cccnc32)CC1 |  |  |  |  |  |  |  |  |  | 26 | 48 | 5.97 | 7.52 | 6.11 | 6.76 | 5.84 | 
3 | Cc1ccccc1C(=O)N1CCC(N2CCC(Cc3ccc(S(=O)(=O)c4cccc(Cl)c4)cc3)CC2)CC1 |  |  |  |  |  |  |  |  |  | 172 | 48 |  |  |  |  |  | 8.57
